Source: PubChem (several laboratories)
ROMK primary: human ROMK K+ channel modulation, primary screen; B-score at 10 µM; AID 1918; Tet-inducible ROMK, thallium flux fluorescence; actives lie on both sides; actives 2% (n = 130,000); P48048;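 active means signal ratio slope over the read window, or its plate-corrected B-score, at least 3 SD from the plate mean, either direction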;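 further: B-score of the F/F0 ratio slope over 7 to 12 s after thallium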
Target sequence (P48048 whole entry, looked up): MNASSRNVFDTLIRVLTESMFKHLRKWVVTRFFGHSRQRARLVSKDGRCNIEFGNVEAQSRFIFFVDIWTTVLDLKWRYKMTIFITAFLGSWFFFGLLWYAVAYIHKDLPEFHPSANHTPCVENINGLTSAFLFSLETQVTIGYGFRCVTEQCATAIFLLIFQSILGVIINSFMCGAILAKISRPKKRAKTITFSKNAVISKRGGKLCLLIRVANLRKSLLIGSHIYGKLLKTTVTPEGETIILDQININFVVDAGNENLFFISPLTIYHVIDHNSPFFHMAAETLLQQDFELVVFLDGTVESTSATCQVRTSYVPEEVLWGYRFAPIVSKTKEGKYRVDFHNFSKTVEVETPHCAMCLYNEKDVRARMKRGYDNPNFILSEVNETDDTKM
Pf gametocyte: P. falciparum stage V gametocyte viability inhibition | P. falciparum stage V gametocytes, ATP luminescence, 24 h | inhibition, % at 10.9 µM | actives 0.065% (n = 150,000) | AID 743093;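 active means inhibition above the mean plus 3 SD of compounds within the control limits, set per campaign, cut at about 38% in these data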;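 further: 0% = DMSO wells and 100% = medium only without gametocytes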
Biofilm kill mix: mixture kills Candida albicans biofilm cells; C. albicans biofilm persisters + clotrimazole, fluorescence viability; primary screen in compound mixtures of four per well; inhibition, % at 7.6 µM; actives 0.02% (n = 120,000); AID 1242;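 active means inhibition above 30.3% in the primary screen of four-compound pools, then above 30% when the compound was retested; inconclusive means passed the primary limit but could not be retested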;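 further: compounds exposed to preformed 24 h biofilms for 48 h; 0% = untreated biofilm control and 100% = clotrimazole plus chlorhexidine kill blank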
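System: C. albicans CAF4-2 wild-type biofilms; Medium: RPMI/MOPS medium, pH 7.0; Reagent: Clotrimazole, 50 µg/mL; Times: biofilm formation 24 h, compound exposure 48 h, 37 °C; Detection: 2-h Alamar Blue fluorescence, 535/590 nm excitation/emission; Evaluation: percent inhibition of biofilm viability.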
ROMK retest: confirmation of human ROMK potassium channel modulators; shares compounds with ROMK primary; ROMK thallium flux, fluorescence ratio; active compounds read low; actives 54% (n = 3,000); normalized thallium flux (F/F0 slope) at 10 µM; AID 1917;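 active means Flux at 10 µM at least 3 SD below or above vehicle control mean in one or both replicates; inconclusive means no clear call, values can overlap the other calls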
The depositor's hits bear a star; ? = inconclusive; nt = no result shown. Many of the other results were omitted from the sample, so hits are more common in it than they were.

SMILES	ROMK primary	Pf gametocyte	Biofilm kill mix	ROMK retest
C/C(=N\NC(=O)CNC(=O)c1ccncc1)c1ccc(C)cc1	-0.62	4	21	nt
Cc1ccc(SCCNC(=O)/C=C/c2ccc([N+](=O)[O-])cc2)cc1	-0.51	11	19	nt
COc1cc(CNC(C)(C)CO)cc(Br)c1OCc1ccc(Cl)cc1	-5.1*	2	8	0.056*
COc1ccc(C(=O)Nn2cnnc2)cc1OC	-0.044	6	14	nt
Cc1cc(Cl)c(OCCCNCc2ccccc2)c(Br)c1	-5.2*	6	nt	0.053*
Cc1cccc(C(=O)OCCN2CCOCC2)c1	nt	-5	nt	nt
O=C(CSc1nnc(Cc2cccs2)n1Cc1ccco1)Nc1ccc(Br)cc1	-2.9*	nt	nt	?
COc1cc(/C=C2\NC(=S)N(C)C2=O)ccc1O	-1.2	-13	2	nt
Clc1ncccc1OCc1ccccc1	nt	5	nt	nt
Cc1ccc(S(=O)(=O)N2CCC(=O)N(C(COCc3ccc(Cl)c(Cl)c3)Cc3ccccc3)CC2)cc1 (centres undefined)	-4.7*	nt	15	0.061*
N#C/C(=C\c1cc([N+](=O)[O-])ccc1Cl)C(N)=O	-0.62	nt	-1	nt
Cc1occc1C(=O)N1CCN(Cc2ccccc2)CC1	-0.18	-10	nt	nt
CC(C)CCNC(=O)COC(=O)c1cc(Br)c(Br)s1	-0.44	-3	11	nt
CCCCNC(=S)N1CCN(C(c2ccccc2)c2ccccc2)CC1	0.27	nt	-2	nt
O=C1CC(/C=C/c2ccccc2)=Nc2ccccc2N1	-0.58	nt	-10	nt
CN1C2C=C3C(C#N)=C(N)C(C#N)(C#N)[C@@H](c4cccs4)C3C1CC2 (some centres undefined)	-1.2	-23	nt	nt
O=C1CCCC(O)=C1Sc1cc(Cl)c(Cl)cc1Cl	nt	18	nt	nt
CCC(c1nnnn1C(C)(C)CC)N(CCN1CCOCC1)Cc1cc2cc(C)ccc2[nH]c1=O (centres undefined)	-4.8*	-7	nt	?
COc1ccccc1C(=O)Oc1ccc2c(c1)O/C(=C\c1ccncc1)C2=O	nt	6	7	0.061*
CC(NC(=O)COc1ccccc1)C(c1cccs1)N1CCCC1 (centres undefined)	-0.9	4	12	nt
CC(C)(C)NC(=O)CN(Cc1ccccc1)S(=O)(=O)c1ccccc1	nt	-1	nt	nt
CC(=O)N=c1c(C#N)cc2c(=O)n3cccc(C)c3nc2n1CCCOC(C)C	nt	6	20	nt
COc1ccc(CNC(=O)N[C@@H](CC(C)C)C(=O)O)cc1OC	-1.4	8	25	nt
Cc1cccc(C2c3[nH]c4ccccc4c3CCN2C(=O)c2ocnc2C)n1 (centres undefined)	nt	5	16	nt
O=C(CSc1nnnn1C1CCCCC1)Nc1ccccc1F	-1.6	nt	4	nt
SMILES	ROMK primary	Pf gametocyte	Biofilm kill mix	ROMK retest
O=C(CSc1nc2ccccc2c(=O)n1CC1CCCCC1)N1CCOCC1	-1.4	nt	nt	nt
NCCCNc1ccc([N+](=O)[O-])cc1C(F)(F)F	-8.3*	-32	25	0.066*
O=C1CCCC(=O)N1c1ccc(N2CCOCC2)c([N+](=O)[O-])c1	0.062	12	13	nt
O=C(CCN1C(=O)/C(=C/c2ccccc2)SC1=S)NNC(=O)c1ccncc1	-0.88	12	6	nt
COCc1cc(=O)c2ccccc2o1	nt	2	nt	nt
Clc1ccccc1-c1nnc2sc(-c3ccco3)nn12	-0.46	-3	nt	nt
CCCN(CCC)CCCNS(=O)(=O)c1cc(Br)cc2c1N(C(C)=O)CC2	-0.25	-12	nt	nt
O=C(N/N=C/c1ccco1)c1cc(-c2ccc3ccccc3c2)n[nH]1	-0.95	nt	nt	nt
O=C(O)CCCCCN1C(=O)/C(=C\c2ccncc2)SC1=S	-4.1*	-22	17	0.049*
CCOC(=O)N1CCN(c2nc(-c3ccc(F)cc3)cs2)CC1	-2.6*	-21	nt	?
O=C(Oc1ccc(=O)n(-c2ccccc2)n1)c1ccc(Cl)cc1	nt	1	nt	nt
C=CCOC(=O)C(C#N)c1nc2ccccc2nc1N1CCN(Cc2ccc3c(c2)OCO3)CC1 (centres undefined)	-3.2*	14	nt	0.063*
Clc1ccc(-n2nnnc2-c2ccno2)cc1	nt	10	7	nt
COc1cc(/C=C(\C#N)C(=O)NCC2CCCO2)c([N+](=O)[O-])cc1OC (centres undefined)	nt	-4	nt	nt
O=C1NN(c2ccc(Cl)cc2)C(=O)/C1=C\c1ccc(-c2cccc(C(=O)O)c2)o1	0.11	27	19	nt
CC1CCN(C(=O)CNC(=O)CNS(=O)(=O)c2ccccc2)CC1	nt	2	nt	nt
COc1ccc(S(=O)(=O)N(C)CC(=O)NCCC2=CCCCC2)cc1OC	0.12	6	nt	nt
COc1ccc(S(=O)(=O)c2cnc3ccc(OC)cc3c2N2CCC3(CC2)OCCO3)cc1	nt	nt	13	0.05*
CC(C)C[C@@H](CN1C(=O)C(=O)NC[C@@H]1CC(C)C)NC(=O)Cc1ccccc1	nt	-30	nt	nt
CC(C)(C)NC(=O)c1ccc2c(c1)N(CC(=O)N1CCCC1)C(=O)C(C)(C)O2	nt	4	nt	nt
COc1ccc(C2C(C#N)=C(N)Oc3cc(C)n(Cc4ccncc4)c(=O)c32)cc1 (centres undefined)	-1.7	nt	nt	nt
Cc1cccc(C2c3[nH]c4ccccc4c3CCN2C(=O)c2nn(C)c(=O)c3ccccc23)n1 (centres undefined)	-4*	3	0	0.066*
CN(Cc1ccccc1)C(=O)COC(=O)c1ccc(S(=O)(=O)N(C)C)cc1	-0.24	nt	-2	nt
CC(C)CNC(=O)c1ccc2c(c1)C(=O)N(Cc1ccco1)C2=O	nt	4	nt	nt
CCc1c(C)nc2ncnn2c1N1CCC(C(=O)Nc2cccc(C(C)=O)c2)CC1	nt	-9	nt	?
SMILES	ROMK primary	Pf gametocyte	Biofilm kill mix	ROMK retest
C/C(CC(C)(C)c1ccccc1)=N\NS(=O)(=O)c1ccccc1	0.61	-12	14	nt
COc1cc(C2Oc3ccccc3C=C2[N+](=O)[O-])cc(OC)c1OC (centres undefined)	-7*	-11	13	0.033*
O=C(Cn1nc(-c2ccccc2)c2ccccc2c1=O)Nc1ccccn1	nt	13	nt	nt
COc1cc(C)ccc1OCCCCNCc1ccccc1	nt	9	nt	nt
CC(=O)Nc1ccc(C(=O)N/N=C/c2cc(Br)cc(Br)c2O)cc1	1.3	20	4	nt
O=S(=O)(c1ccccc1)c1nc(-c2ccco2)oc1N1CCCCCC1	-2.8*	23	nt	0.072
COc1ccc([C@H]2CC(=O)C=C(c3c(C)cc(C)cc3C)C2)cc1	nt	-17	nt	nt
Cc1ccc(-n2c3nc(=O)[nH]c(=O)c-3cc3cc([N+](=O)[O-])ccc32)cc1	-6.6*	8	24	0.038*
COc1ccc(C(=O)NNC(=S)NC(=O)c2ccc(Cl)cc2)cc1	nt	-15	nt	nt
O=C1c2oc3ccc(F)cc3c(=O)c2C(c2cccc(O)c2)N1CCCN1CCOCC1 (centres undefined)	-2.3*	nt	-6	0.075
Cc1cc(C(C)(C)C)ccc1OCCCCN1CCCC1	-1.4	12	8	nt
COc1ccc(C(=O)c2ccc(OC)cc2OC)cc1	-0.27	8	25	nt
O=C(c1ccncc1)c1ccc(N2CCN(C3CC(=O)N(Cc4cccs4)C3=O)CC2)cc1 (centres undefined)	nt	-6	3	0.06*
O=C(N[C@@H](Cc1ccccc1)C(=O)OCc1ccccc1)c1nc[nH]c1C(=O)N1CCNCC1	nt	4	nt	nt
CCCOc1ccc(NC(=O)CCC(=O)NC(C)c2ccccc2)cc1 (centres undefined)	nt	11	nt	nt
CS(=O)(=O)N(CC(=O)N1CCCCCC1)c1cc(Cl)ccc1Cl	nt	-18	nt	nt
